Hits are enriched below; roughly 1.8% of the tested compounds scored in any of these assays.
FAK blocker – inhibitors of human focal adhesion kinase; Q05397; biochemical FAK kinase activity assay; inhibition, %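 (tested at 7 µM)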; hit rate 0.84% among 97,000; AID 727; in the data active = inhibition above about 19%;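 note: 0% = DMSO and 100% = reference compound high control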
LYP inh 2 – inhibitors of human LYP (PTPN22) phosphatase | Q9Y2R2 | recombinant LYP catalytic domain, DiFMUP fluorescence | hit rate 0.21% among 96,000 | inhibition, % at 2 µM;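 active = inhibition at 2 µM at or above a set limit, the screen mean plus 3 SD, cut at about 24% in these data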;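 note: 0% = DMSO with enzyme and 100% = enzyme fully blocked by orthovanadate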
PTPN22 act – activators of human LYP (PTPN22) phosphatase | AID 697 | recombinant LYP, DiFMUP fluorescence; 0 = plate median, 100 = signal doubled | Q9Y2R2 | hit rate 0.11% among 96,000 | activation, % at 2 µM;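 active = activation at 2 µM above a set limit, the mean plus 5 SD, cut at about 37% in these data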
Rev-RRE block – HIV Rev-RRE protein-RNA interaction inhibition; AID 704; P05866; hit rate 0.79% among 97,000; inhibition, % at 8 µM; Rev peptide-RRE RNA binding, FRET;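 active = inhibition above the screen-wide mean plus 3 SD, cut at about 35% in these data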;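 note: 0% = median DMSO wells and 100% = median Neomycin B control wells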
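assay system = Cy5-tagged RRE RNA duplex with fluorescein-tagged Rev peptide | incubation = 5 + 15 min at 25 °C | also added = labelled Rev peptide | measure = % inhibition of FRET ratio versus controls | benchmarks = DMSO wells as 0% and neomycin B wells as 100% inhibition | measured by = FRET fluorescence readout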
Active calls of the source: *; / = not tested or not shown; [ ] = dose if it differs, or a comment.

SMILES	FAK blocker	LYP inh 2	PTPN22 act	Rev-RRE block
CCOC(=O)c1ccc2c(c1)N(CC)/C(=C\C=C1/SC(=S)N(CC)C1=O)N2CC	-1.9	0.1	-0.2	133.3*[fluorescence artefact?]
CCOC(=O)c1c(NC(=S)Nc2ccccc2)sc2c1CCN(CC)C2	9.6	-1.9	7.2	121.2*[fluorescence artefact?]
C=CCn1c(NCCO)nc2c1c(=O)n(C)c(=O)n2C	-0.5	-6.5	2.9	56.0*
COc1ccc(-n2nnnc2-c2cnc3cc4c(cc3c2C)OCO4)cc1	2.3	5.1	-1.0	-0.2
CC(=O)c1ccc2c3c(cccc13)C(=O)N(c1c(C)nn(C)c1C)C2=O	1.6	-10.8	15.2	10.7
COc1ccc(CN=Cc2[nH]c3ccc(Br)c(Cl)c3c2O)cc1	13.9	-0.9	-1.1	125.2*[fluorescence artefact?]
O=C1CC(=C2c3ccccc3-c3ccccc32)C(=O)N1CCN1CCN(c2cccc(Cl)c2)CC1	1.6	25.0*	-23.5	9.0
CC(C)OC(=O)CN1C(=O)S/C(=C/c2ccc(N3CCCCC3)o2)C1=O	1.3	4.9	-6.4	136.2*[fluorescence artefact?]
COc1ccc(N=NC2=C(O)CC(C)(C)CC2=O)c(OC)c1	-2.3	3.3	-3.8	58.8*
COC(=O)c1ccc(-c2sc3nc(N4CCOCC4)c4c(c3c2N)CCCC4)o1	2.5	-6.0	2.4	84.6*
CCOC(=O)C1=C(CSc2nc(CC)c(C)cc2C#N)OC(N)=C(C#N)C1c1ccccc1 (centres undefined)	0.5	-1.9	2.5	17.7
O=C(N1CCOCC1)N1CCC(n2nnc3cc(F)ccc32)CC1	-0.2	-10.0	8.4	39.6*
Cn1cccc1P(=O)(c1cccn1C)c1cccn1C	-0.9	0.1	-0.7	1.8
N#Cc1c(N)sc2c1CCN(CCc1ccccc1)C2	6.4	-14.1	14.6	65.2*
Cc1n[nH]c(C)c1N1C(=O)c2cccc3c(N4CCCCCC4)ccc(c23)C1=O	-2.3	4.0	-4.4	134.1*[fluorescence artefact?]
Cc1ccc(NC(=O)CN2C(=O)S/C(=C\c3ccc(-c4cccc(C(=O)O)c4C)o3)C2=O)cc1	-3.4	55.5*	-54.4	6.8
CCOCC(=O)Nc1nc(-c2ccccc2)c(CC)s1	-0.6	4.7	-7.1	8.4
COc1ccc(NC(C)=O)cc1NC(=O)CN1CCN(CC(=O)Nc2ccc(Cl)cc2)CC1	1.0	-6.0	5.3	6.6
Cc1ccc(-c2c(C)n([O-])c3c([n+]2=O)CCCC3)o1	0.2	-5.3	5.2	2.9
N#C/C(=C\c1ccc(Oc2ccc(C(F)(F)F)cc2[N+](=O)[O-])cc1)c1nc2ccccc2[nH]1	0.9	3.9	-3.4	8.4
CC1=CC(=C2C(=O)c3ccccc3C2=O)C=C(C)O1	5.9	-13.6	11.1	-0.8
O=C(CN(C(=O)CNC(=O)c1ccco1)c1ccc2c(c1)OCO2)NC1CCCCC1	-1.1	29.4*	-29.8	0.6
CCOC(=O)c1c(NC(=S)Nc2ccccc2)sc2c1CCCCC2	-1.1	6.2	-5.7	2.3
CC1CN(Cc2ccccc2Cl)CC(C)O1 (centres undefined)	1.4	-6.5	6.4	3.7
O=C1/C(=C/c2ccc(N3CCOCC3)o2)SC(=Nc2ccccc2)N1CCc1c[nH]c2ccccc12	2.4	8.0	-4.1	136.0*[fluorescence artefact?]
SMILES	FAK blocker	LYP inh 2	PTPN22 act	Rev-RRE block
Nc1c(C(=O)C2CC2)sc2nc(-c3cccs3)cc(C(F)(F)F)c12	-0.9	-5.3	8.4	107.3*[fluorescence artefact?]
CC1=CCC2C(=O)N(CCc3c[nH]c4ccccc34)C(=O)C2C1 (centres undefined)	2.1	-6.0	6.1	1.9
CCOC(=O)C1=C(c2ccccc2)N=c2s/c(=C\c3ccco3)c(=O)n2C1c1cccs1 (centres undefined)	21.0*	8.6	-6.7	11.4
Cc1ccc(N=Cc2sc(O)c3ccccc23)cc1	-3.0	-0.4	1.9	132.1*[fluorescence artefact?]
Cc1ccc(NC(=O)NNC(=O)Cn2nc(-c3ccccc3)c(-c3ccccc3)c(C#N)c2=O)cc1	4.0	6.7	-1.6	6.8
Cc1nnc(N2C(=O)C(O)=C(C(=O)c3ccco3)C2c2ccc(F)cc2)s1 (centres undefined)	-3.4	0.5	-1.6	52.3*
NC(=O)c1ccc(C(F)(F)F)n(Cc2cccc(Cl)c2)c1=O	5.4	-5.4	7.6	6.6
Cc1ccc(N=Cc2sc(O)c3ccccc23)c(C)c1	-6.8	-0.7	2.3	93.0*[fluorescence artefact?]
COc1ccc(CN=CC2=C(O)CNC2=O)cc1	-1.4	-7.3	10.5	6.5
COC(=O)c1ccc(NC(=O)C2CC2)o1	-2.5	-3.9	6.3	2.7
Cc1nc2ccc(NS(=O)(=O)c3ccc4c(c3)OCCO4)cc2s1	0.0	-5.9	4.4	4.1
Cc1ccc(C(=O)Nc2ncnc3sc4c(c23)CCCCC4)cc1	8.6	10.2	-13.7	11.1
Cc1ccc2cc3c(N)c(C(=O)N4CC(=O)Nc5ccccc54)sc3nc2c1	11.0	17.2	-15.7	67.1*
CCCCn1nc2cc(C(=O)NC3CCCc4ccccc43)ccc2c1OCC (centres undefined)	-0.2	1.4	1.3	8.8

From PubChem BioAssay
